Source: ChEMBL document CHEMBL1129355, “Synthesis of 3 beta-aryl-8-azabicyclo[3.2.1]octanes with high binding affinities and selectivities for the serotonin transporter site” (J Med Chem, 1996)

Assays:
[1] = target: Sodium-dependent serotonin transporter (Rattus norvegicus, UniProt P31652); experiment: Displacement of [3H]paroxetine from Serotonin transporter of rat frontal cortex membrane; assay type: tissue-based
Outline: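 Rat frontal cortex membranes (50 mg original wet weight) with 0.4 nM [3H]paroxetine. Nonspecific binding defined with 10 μM fluoxetine. Displacement curves used 7-10 unlabeled-analog concentrations. Ki came from the Cheng-Prusoff equation. Mean ± SEM of at least three experiments, each in triplicate.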

[2] = target: Sodium-dependent dopamine transporter (Rattus norvegicus, UniProt P23977); experiment: Displacement of [125I]RTI-55 from dopamine transporter of rat brain membranes; assay type: cell membranes, Membrane
Sequence of Sodium-dependent dopamine transporter (P23977 whole entry): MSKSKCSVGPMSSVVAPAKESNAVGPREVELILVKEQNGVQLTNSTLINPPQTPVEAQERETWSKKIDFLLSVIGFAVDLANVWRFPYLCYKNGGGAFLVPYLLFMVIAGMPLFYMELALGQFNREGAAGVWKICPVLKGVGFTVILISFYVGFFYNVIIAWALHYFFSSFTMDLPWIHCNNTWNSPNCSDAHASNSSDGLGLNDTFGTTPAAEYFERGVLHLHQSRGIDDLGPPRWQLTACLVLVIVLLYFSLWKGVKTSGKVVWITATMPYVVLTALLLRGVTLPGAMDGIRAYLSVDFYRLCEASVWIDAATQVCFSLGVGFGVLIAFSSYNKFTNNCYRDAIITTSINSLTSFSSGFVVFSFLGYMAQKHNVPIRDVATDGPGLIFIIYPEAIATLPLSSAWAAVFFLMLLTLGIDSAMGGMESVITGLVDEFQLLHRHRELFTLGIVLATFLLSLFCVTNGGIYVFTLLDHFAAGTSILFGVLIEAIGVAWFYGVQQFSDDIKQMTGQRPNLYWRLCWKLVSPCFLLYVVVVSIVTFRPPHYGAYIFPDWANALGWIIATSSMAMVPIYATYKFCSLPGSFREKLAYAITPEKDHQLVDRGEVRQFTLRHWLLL
Outline: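 Rat striatal membranes (0.5 mg original wet weight) with 10 pM [125I]RTI-55. Nonspecific binding defined with a 1 μM tropane analog. Displacement curves used 7-10 unlabeled-analog concentrations. IC50 was reported because binding is multiphasic. Mean ± SEM of at least three experiments, each in triplicate.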

[3] = target: Monoamine transporters; serotonin & dopamine (Rattus norvegicus) (UniProt P31652+P23977); experiment: Relative affinity for dopamine and Serotonin transporters; assay type: protein assay
Sequence of Monoamine transporters; serotonin & dopamine (Rattus norvegicus) (P23977 whole entry, looked up): as the sequence (P23977 whole entry) above
Sequence of Monoamine transporters; serotonin & dopamine (Rattus norvegicus) (P31652 whole entry, looked up): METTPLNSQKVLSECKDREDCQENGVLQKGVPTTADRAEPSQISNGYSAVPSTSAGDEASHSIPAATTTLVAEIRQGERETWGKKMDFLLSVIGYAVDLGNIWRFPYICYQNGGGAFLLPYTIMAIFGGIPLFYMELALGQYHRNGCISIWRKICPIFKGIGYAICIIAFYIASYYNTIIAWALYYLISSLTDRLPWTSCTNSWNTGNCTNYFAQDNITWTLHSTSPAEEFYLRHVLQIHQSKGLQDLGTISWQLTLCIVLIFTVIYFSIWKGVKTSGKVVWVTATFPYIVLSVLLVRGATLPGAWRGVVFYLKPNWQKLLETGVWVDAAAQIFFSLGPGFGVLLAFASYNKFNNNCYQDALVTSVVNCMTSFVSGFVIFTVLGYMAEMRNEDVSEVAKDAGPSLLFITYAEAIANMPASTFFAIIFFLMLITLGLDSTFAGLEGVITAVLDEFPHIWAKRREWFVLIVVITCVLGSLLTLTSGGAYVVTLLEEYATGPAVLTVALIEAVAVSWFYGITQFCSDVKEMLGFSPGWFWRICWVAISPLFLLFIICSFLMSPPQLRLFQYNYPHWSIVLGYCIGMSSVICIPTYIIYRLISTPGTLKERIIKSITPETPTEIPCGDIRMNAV
Outline: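 Ratio of DAT IC50 ([125I]RTI-55, rat striatum) to SERT Ki ([3H]paroxetine, rat frontal cortex), each from displacement curves of 7-10 concentrations. Triplicate runs, at least three experiments.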

[4] = target: Norepinephrine transporter (Rattus norvegicus, UniProt Q9WTR4); experiment: Displacement of [3H]-nisoxatine from Norepinephrine transporter of rat forebrain membrane; assay type: tissue-based, Brain
Sequence of Norepinephrine transporter (Q9WTR4 whole entry): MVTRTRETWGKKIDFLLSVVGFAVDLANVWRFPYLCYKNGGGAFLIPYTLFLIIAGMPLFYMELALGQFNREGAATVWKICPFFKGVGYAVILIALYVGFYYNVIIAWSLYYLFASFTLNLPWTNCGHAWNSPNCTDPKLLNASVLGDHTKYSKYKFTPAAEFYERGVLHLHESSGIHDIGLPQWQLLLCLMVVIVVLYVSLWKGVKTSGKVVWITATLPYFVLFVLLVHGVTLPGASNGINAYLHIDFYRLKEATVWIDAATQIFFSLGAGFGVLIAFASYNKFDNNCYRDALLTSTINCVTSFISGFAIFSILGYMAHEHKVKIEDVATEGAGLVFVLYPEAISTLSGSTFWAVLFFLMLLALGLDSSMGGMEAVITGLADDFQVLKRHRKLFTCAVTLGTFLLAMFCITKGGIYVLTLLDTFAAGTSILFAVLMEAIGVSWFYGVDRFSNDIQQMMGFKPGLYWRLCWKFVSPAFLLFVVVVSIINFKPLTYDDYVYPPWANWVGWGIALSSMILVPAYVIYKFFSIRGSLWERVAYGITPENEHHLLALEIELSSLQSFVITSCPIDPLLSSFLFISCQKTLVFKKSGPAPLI

Sequence of Sodium-dependent serotonin transporter (P31652 whole entry): as the sequence (P31652 whole entry, looked up) above

Compound | Ki [1] [nM] | IC50 [2] [nM] | Ratio [3] | Ki [4] [nM]
CCC(=O)C1C2CCC(CC1c1ccc(C3CCCCC3)cc1)N2 (configuration not stated) | 85 | 490 | 5.8 | 4300
CCC(=O)C1C(c2ccc(C(CC)CC)cc2)CC2CCC1N2C (configuration not stated) | 540 | 270 | 0.5 | > 10000
C=Cc1ccc(C2CC3CCC(N3)C2C(=O)CC)cc1 (configuration not stated) | 0.32 | 1.5 | 4.7 | 10.9
CCC(=O)C1C2CCC(CC1c1ccc(C(CC)CC)cc1)N2 (configuration not stated) | 150 | 190 | 1.27 | 5100
CCC(=O)C1C2CCC(CC1c1ccc(C)cc1)N2 (configuration not stated) | 19 | 4.7 | 0.25 | 5.5
CCC(=O)C1C2CCC(CC1c1ccc3ccccc3c1)N2 (configuration not stated) | 0.22 | 36 | – | 440
CCC(=O)C1C(c2ccc(C3CCCCC3)cc2)CC2CCC1N2C (configuration not stated) | 97 | 320 | 3.3 | > 10000
C=C(C)c1ccc(C2CC3CCC(N3)C2C(=O)CC)cc1 (configuration not stated) | 0.11 | 16 | 150 | 94
C=C(C)c1ccc(C2CC3CCC(C2C(=O)CC)N3C)cc1 (configuration not stated) | 0.82 | 7.2 | 8.8 | 794
C=Cc1ccc(C2CC3CCC(C2C(=O)CC)N3C)cc1 (configuration not stated) | 3.2 | 0.9 | 0.28 | 78
CCC(=O)C1C2CCC(CC1c1ccc(C(C)C)cc1)N2 (configuration not stated) | 5.3 | 540 | 72 | 150
CCC(=O)C1C(c2ccc(C)cc2)CC2CCC1N2C (configuration not stated) | – | – | 0.063 | 160
CCC(=O)C1C(c2ccc3ccccc3c2)CC2CCC1N2C (configuration not stated) | – | – | 0.31 | 2.9
